The values below come from ChEMBL document CHEMBL1122389, “Synthesis and substituent effects on antibacterial activity, alkaline hydrolysis rates, and infrared absorption frequencies of some cephem analogues related to latamoxef (moxalactam)” (J Med Chem, 1983).

Data set [1] has as its system Escherichia coli. Put plainly: Minimum inhibitory concentration (MIC) against Escherichia coli NIHJ JC-2 in gradient plate method. The class given is functional. In a few lines:
(§1)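 Gradient plate technique. Compound is incorporated into a tilted bottom agar layer, then overlaid horizontally with compound-free agar. A 10^6 cells/mL suspension is streaked across the gradient and incubated at 37 °C for 18–20 h. MIC is calculated from the growth distance along the streak and the original bottom-layer concentration.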

Data set [2] is described as follows: V max(amide I) measured in dimethyl sulfoxide. The class given is ADME. In a few lines: (§2)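 IR stretching frequencies measured in dimethyl sulfoxide solution. Frequencies are calibrated against the rotational bands of the vapor.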
Data set [3] can be described thus: V max(beta-lactam) measured in dimethyl sulfoxide. The class given is ADME. Summed up:
as §2

A short description of data set [4]: Pseudo-first order rate of beta-lactam cleavage at pH 9.2 and 35 degrees C. It counts as ADME. Summed up:
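Alkaline hydrolysis at pH 9.2 and 35.0 °C, followed as loss of absorbance near 260 nm. This is a slightly lower pH than a pH 9.94 carbonate buffer (NaHCO3 + Na2CO3 + NaCl, μ = 0.5). Pseudo-first-order k is obtained by least squares over the linear regions at 95% confidence.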

Data set [5] deals with Klebsiella pneumoniae. The experiment in a line: Minimum inhibitory concentration (MIC) against Klebsiella pneumoniae SRL-1 in gradient plate method. It counts as functional. Summed up:
as §1

In data set [6] the test system is Klebsiella pneumoniae. Put plainly: Minimum inhibitory concentration (MIC) against Klebsiella pneumoniae SRL-1 in agar dilution method. It counts as functional. Summed up: (§3)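 Agar dilution on sensitivity test agar. Overnight tryptose broth culture diluted in the same broth to about 10^6 cells/mL and inoculated onto agar containing serial twofold dilutions of antibiotic. Incubated at 37 °C for 18–20 h. MIC taken as the lowest concentration inhibiting visible growth.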

Data set [7] concerns Escherichia coli. The experiment in a line: Minimum inhibitory concentration (MIC) against Escherichia coli NIHJ JC-2 in agar dilution method. The class given is functional. In a few lines: as §3
For data set [8], the system named is Klebsiella pneumoniae. The experiment in a line: Minimum inhibitory concentration (MIC) against Klebsiella pneumoniae SRL-1 iin agar dilution method. It counts as functional. Summed up:
as §3

Structures are written as SMILES.

`Cn1nnnc1SCC1=C(C(=O)[O-])N2C(=O)[C@@H](NC(=O)C(C(=O)[O-])c3ccc(O)cc3)C2OC1.[Na+].[Na+]` (some centres undefined): the MIC in data set [1] turned out to be 0.29 µg/mL; in data set [5] it was 0.3 µg/mL. For the same molecule, the Vmax in data set [2] came out at 1665.4 cm⁻¹; in data set [3], 1779.2 cm⁻¹. Besides, in data set [4], the k was 0.127 h⁻¹.

`Cn1nnnc1SCC1=C(C(=O)[O-])N2C(=O)[C@@](C)(NC(=O)C(C(=O)[O-])c3ccc(O)cc3)C2OC1.[Na+].[Na+]` (some centres undefined): the MIC in data set [6] and in data set [7] was 12.5 µg/mL each time. Moreover, the Vmax in data set [2] came out at 1668.2 cm⁻¹; in data set [3] it was 1774.5 cm⁻¹. The molecule further showed a k in data set [4] of 0.0148 h⁻¹.

With `Cn1nnnc1SCC1=C(C(=O)[O-])N2C(=O)[C@@H](NC(=O)Cc3ccc(O)cc3)C2OC1.[Na+]` (some centres undefined), the minimum inhibitory concentration (MIC) in data set [1] stood at 0.34 µg/mL; in data set [5] it was 0.31 µg/mL. In addition, the figures for the Vmax in data set [2] and in data set [3] were 1674.5 cm⁻¹ and 1778.2 cm⁻¹, respectively. Also, the k in data set [4] turned out to be 0.139 h⁻¹.

Take `Cn1nnnc1SCC1=C(C(=O)[O-])N2C(=O)[C@@H](NC(=O)C(C(=O)[O-])c3ccc(O)cc3)C2SC1.[Na+].[Na+]` (some centres undefined): the minimum inhibitory concentration (MIC) worked out at 1.5 µg/mL in data set [1] and 2.3 µg/mL in data set [5]. Moreover, the results for the Vmax in data set [2] and in data set [3] were 1669 cm⁻¹ and 1770 cm⁻¹, respectively. The molecule also gave a k in data set [4] of 0.0239 h⁻¹.

`CO[C@@]1(NC(=O)C(C(=O)[O-])c2ccc(O)cc2)C(=O)N2C(C(=O)[O-])=C(CSc3nnnn3C)CSC21.[Na+].[Na+]` (some centres undefined): the MIC in data set [8] was determined as 0.39 µg/mL; in data set [1] it was 0.55 µg/mL; in data set [7], 0.78 µg/mL; in data set [5], 0.37 µg/mL. Also, the Vmax in data set [2] amounted to 1682.3 cm⁻¹; in data set [3], 1767.8 cm⁻¹. For the same molecule, the k in data set [4] was found to be 0.0239 h⁻¹.

As for `CO[C@@]1(NC(=O)Cc2ccc(O)cc2)C(=O)N2C(C(=O)[O-])=C(CSc3nnnn3C)COC21.[Na+]` (some centres undefined), the minimum inhibitory concentration (MIC) came to 0.08 µg/mL in data set [1] and 0.1 µg/mL in data set [5]. For the same molecule, the Vmax was determined as 1694.9 cm⁻¹ in data set [2] and 1772.9 cm⁻¹ in data set [3]. Moreover, in data set [4], the k was 0.228 h⁻¹.

On to `COC1(NC(=O)C(C(=O)[O-])c2ccc(O)cc2)C(=O)N2C(C(=O)[O-])=C(CSc3nnnn3C)CCC21.[Na+].[Na+]` (centres undefined), for which the values for the minimum inhibitory concentration (MIC) in data set [6] and in data set [7] were 3.13 µg/mL and 6.25 µg/mL, respectively. Also, the Vmax worked out at 1684.5 cm⁻¹ in data set [2] and 1757 cm⁻¹ in data set [3]. For the same molecule, in data set [4], the k stood at 0.0694 h⁻¹.

Take `Cn1nnnc1SCC1=C(C(=O)[O-])N2C(=O)[C@@H](NC(=O)Cc3ccc(O)cc3)C2SC1.[Na+]` (some centres undefined): the MIC in data set [1] came to 1.2 µg/mL; in data set [5], 1.4 µg/mL. In addition, the Vmax in data set [2] turned out to be 1676.3 cm⁻¹; in data set [3], 1773.1 cm⁻¹. This molecule also yielded a k in data set [4] of 0.0227 h⁻¹.

For `CO[C@@]1(NC(=O)C(C(=O)[O-])c2ccc(O)cc2)C(=O)N2C(C(=O)[O-])=C(CSc3nnnn3C)COC21.[Na+].[Na+]` (some centres undefined), the minimum inhibitory concentration (MIC) in data set [8] is 0.1 µg/mL; in data set [1] it was 0.09 µg/mL; in data set [7], 0.1 µg/mL; in data set [5], 0.06 µg/mL. For the same molecule, the Vmax in data set [2] worked out at 1686.6 cm⁻¹; in data set [3] it was 1771.8 cm⁻¹. For the same molecule, the k in data set [4] stood at 0.178 h⁻¹.

With `CO[C@@]1(NC(=O)Cc2ccc(O)cc2)C(=O)N2C(C(=O)[O-])=C(CSc3nnnn3C)CSC21.[Na+]` (some centres undefined), the minimal inhibitory concentration (MIC) turned out to be 0.5 µg/mL in data set [1] and 1.3 µg/mL in data set [5]. Also, the Vmax was found to be 1690.6 cm⁻¹ in data set [2] and 1768.1 cm⁻¹ in data set [3]. In addition, the k in data set [4] worked out at 0.0351 h⁻¹.
